Numbered stars: 1 amine (or outer) side, 2 acyl side, 3 side chain; on linkers, the order of the positions; unused ones are H or OH. Square brackets hold non-standard residues; d marks the D form. Side chains are listed from the residue outwards. Peptide text beside a SMILES is read from it. * marks the point of attachment. X1 = N=C(N)NCCC[C@H](N)CN*; ΔPro = O=C(O)[C@@H]1C=CCN1; Dab = NCC[C@H](N)C(=O)O; CO = O=C([*:1])[*:2]
What was measured:
[1] = Retention time in human plasma treated with 1 uM (S)-5-guanidino-2-((S)-1-((6S,15S,18R)-1,6,15-triamino-18-(2-aminoethyl)-1-imino-9,16-dioxo-2,8,10,17-tetraazanonadecane)-2,3-dihydro-1H-pyrrole-2-carboxamido)pentanoic acid at 1 uM after 96 hrs by LC-MS analysis; format: ADME, cell-free
How it was run: (§1)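 Compounds incubated in human plasma at 37 °C; aliquots withdrawn at selected time intervals up to 96 h and analysed by RP-HPLC and LC-MS to follow parent loss and the fragments formed.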

Neuropilin-1 = Neuropilin-1 (Homo sapiens, UniProt O14786); test: Inhibition of biotinylated human VEGF-A165 binding to recombinant human NRP1 receptor after 2 hrs by chemiluminescence analysis relative to control
How it was run: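 ELISA-like competition format with chemiluminescent read-out of VEGF-A165 bound to NRP-1 in the presence of test peptidomimetic.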

[2] = Retention time in human plasma treated with 1 uM (S)-2-((S)-1-((S)-1-((S)-2-amino-6-(3-((S)-2-amino-5-guanidinopentyl)ureido)hexanoyl)pyrrolidine-2-carbonyl)pyrrolidine-2-carboxamido)-5-guanidinopentanoic acid at 1 uM after 96 hrs by LC-MS analysis; format: ADME, cell-free; how it was run: as §1
[3] = Metabolic stability in human plasma assessed as compound remaining at 1 uM after 96 hrs by RP-HPLC and LC-MS analysis relative to control; format: ADME, cell-free; settings: read-out: Stability; how it was run: as §1
[4] = Drug metabolism in human plasma assessed as (S)-2-amino-6-(3-((S)-2-amino-5-guanidinopentyl)ureido)hexanoic acid metabolite formation at 1 uM after 96 hrs by LC-MS analysis; format: ADME, cell-free; how it was run: as §1
[5] = Stability in human plasma assessed as enzymatic cleavage of Lys(epsilon)-Arg(U) bond at 1 uM after 96 hrs by LC-MS analysis; format: ADME, cell-free; how it was run: as §1

Chain of Neuropilin-1 (O14786 whole entry): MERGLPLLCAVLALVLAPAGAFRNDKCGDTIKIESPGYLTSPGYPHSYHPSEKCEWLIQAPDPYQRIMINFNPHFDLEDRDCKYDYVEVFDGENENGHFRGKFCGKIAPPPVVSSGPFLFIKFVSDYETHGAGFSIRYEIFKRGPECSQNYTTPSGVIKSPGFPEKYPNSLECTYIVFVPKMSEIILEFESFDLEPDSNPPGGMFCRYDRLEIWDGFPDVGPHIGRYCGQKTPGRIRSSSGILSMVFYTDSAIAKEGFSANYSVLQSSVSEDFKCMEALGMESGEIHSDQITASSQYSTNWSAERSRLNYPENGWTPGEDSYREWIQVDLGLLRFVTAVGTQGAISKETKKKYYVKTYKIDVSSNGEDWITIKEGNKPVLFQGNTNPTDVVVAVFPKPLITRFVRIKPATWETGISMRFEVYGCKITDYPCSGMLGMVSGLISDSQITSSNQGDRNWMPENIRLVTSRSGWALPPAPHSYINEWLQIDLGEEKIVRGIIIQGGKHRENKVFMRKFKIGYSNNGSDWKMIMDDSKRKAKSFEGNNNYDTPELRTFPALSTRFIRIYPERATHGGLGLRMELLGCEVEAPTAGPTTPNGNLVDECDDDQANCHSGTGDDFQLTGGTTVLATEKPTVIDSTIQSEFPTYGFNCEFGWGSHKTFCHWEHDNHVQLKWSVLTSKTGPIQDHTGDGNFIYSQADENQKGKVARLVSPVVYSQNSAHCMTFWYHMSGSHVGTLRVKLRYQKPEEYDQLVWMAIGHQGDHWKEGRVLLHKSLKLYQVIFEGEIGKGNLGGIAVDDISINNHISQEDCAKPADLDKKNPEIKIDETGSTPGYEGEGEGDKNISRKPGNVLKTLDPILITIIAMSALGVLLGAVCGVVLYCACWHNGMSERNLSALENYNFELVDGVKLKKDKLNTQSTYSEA

| Retention_time [1] [min] | IC50 (Neuropilin-1) [µM] | SMILES | further results |
| --- | --- | --- | --- |
| 0.98 | – | N=C(N)NCCC[C@H](NC(=O)[C@@H]1C=CCN1C(=O)[C@@H](N)CCN)C(=O)O (H-[Dab]-[ΔPro]-Arg-OH) | – |
| – | 26 | N=C(N)NCCC[C@H](N)CNC(=O)NCCCC[C@H](N)C(=O)N[C@H](CCN)C(=O)N1CC[C@H]1C(=O)N[C@@H](CCCNC(=N)N)C(=O)O | – |
| – | 5.4 | N=C(N)NCCC[C@H](N)CNC(=O)NCCCC[C@H](N)C(=O)N[C@H](CCN)C(=O)N1C2CCCCC2C[C@H]1C(=O)N[C@@H](CCCNC(=N)N)C(=O)O (stereo not given in full) | – |
| 2.92 | – | N=C(N)NCCC[C@H](N)CNC(=O)NCCCC[C@H](N)C(=O)O | Retention_time [2]: 3 min |
| – | 7.7 | N=C(N)NCCC[C@H](N)CNC(=O)NCCCC[C@H](N)C(=O)N1CCC[C@H]1C(=O)N1CCC[C@H]1C(=O)N[C@@H](CCCNC(=N)N)C(=O)O (H-K([CO-X1])PPR-OH) | remaining at 96 h, 1 µM [3]: 40 to 45%; Drug metabolism [4]: Metabolite_Detected; Stability [5]: Stable |
| 9.02 | – | N=C(N)NCCC[C@H](N)CNC(=O)NCCCC[C@H](N)C(=O)N[C@@H](CCN)C(=O)N1CC=C[C@H]1C(=O)O | – |
